The record followed here is ChEMBL document CHEMBL1145892, “2-Substitution of adenine nucleotide analogues containing a bicyclo[3.1.0]hexane ring system locked in a northern conformation: enhanced potency as P2Y1 receptor antagonists” (J Med Chem, 2003).

As a reminder, the IC50 is the concentration needed to halve the response being measured. The low end stands for higher potency, the high end for lower potency. Usually Ki stands for the dissociation constant of the complex between target and ligand, obtained from inhibition or displacement. Higher therefore signals a looser hold on the target.

Test [1] deals with T1, P2Y purinoceptor 1 (Homo sapiens, UniProt P47900). Description: Antagonistic activity against P2Y purinoceptor 1. In kind it is functional. An outline of the steps:
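Human P2Y1 stably expressed in 1321N1 astrocytoma cells, labeled 18–24 h at 37 °C with 1.0 µCi [3H]myo-inositol in inositol-free DMEM. Inositol phosphate accumulation was stimulated by 30 nM 2MeSADP over 10 min at 37 °C with 10 mM LiCl. Total [3H]inositol phosphates were measured by anion exchange. IC50 came from a four-parameter logistic fit; ≥3 experiments, duplicate or triplicate.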

Test [2] has as its target T1, P2Y purinoceptor 1. Description: Inhibition of [3H]5 binding to P2Y purinoceptor 1 expressed in Sf9 cells. The method, boiled down:
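Membranes were from Sf9 cells expressing human P2Y1 via recombinant baculovirus. They were incubated 30 min at 4 °C with [3H]5 (~20 nM or 10 nM as stated) across a wide analogue concentration range. Samples were filtered over glass-fiber with ice-cold 10 mM Tris pH 7.5/145 mM NaCl and counted by scintillation. Assays were triplicate, three experiments. Ki = IC50/(1+[L]/Kd), Kd 8 nM.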

T1 sequence (P47900 whole entry): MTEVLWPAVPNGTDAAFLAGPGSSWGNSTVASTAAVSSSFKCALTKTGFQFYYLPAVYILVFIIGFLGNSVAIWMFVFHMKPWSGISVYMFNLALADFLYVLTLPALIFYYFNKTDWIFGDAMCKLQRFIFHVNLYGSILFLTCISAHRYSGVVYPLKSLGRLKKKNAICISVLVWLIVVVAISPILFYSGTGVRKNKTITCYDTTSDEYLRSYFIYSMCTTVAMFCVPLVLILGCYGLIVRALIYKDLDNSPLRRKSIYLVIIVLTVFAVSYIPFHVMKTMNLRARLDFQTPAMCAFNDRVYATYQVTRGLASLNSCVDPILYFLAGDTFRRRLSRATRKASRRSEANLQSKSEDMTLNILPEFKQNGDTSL

In turn, `CNc1nc(F)nc2c1ncn2[C@H]1C[C@H](OP(=O)(O)O)[C@]2(COP(=O)(O)O)C[C@H]12` yielded a half-maximal inhibitory concentration (IC50) at P2Y purinoceptor 1 [1] of 356 nM. This molecule also returned an inhibition constant (Ki) at P2Y purinoceptor 1 [2] of 45 nM.

For the molecule `CCCC/C=C/c1nc(NC)c2ncn([C@H]3C[C@H](OP(=O)(O)O)[C@]4(COP(=O)(O)O)C[C@H]34)c2n1`, the IC50 against P2Y purinoceptor 1 [1] was 1870 nM. Moreover, affinity at P2Y purinoceptor 1 [2] was put at a Ki of 330 nM.

In the case of `CNc1nc(Cl)nc2c1ncn2[C@H]1C[C@H](OP(=O)(O)O)[C@]2(COP(=O)(O)O)C[C@H]12`, the IC50 on P2Y purinoceptor 1 [1] worked out at 52 nM. On P2Y purinoceptor 1 [2], this molecule registered a Ki of 2.5 nM.

The molecule `CNc1ncnc2c1ncn2[C@H]1C[C@H](OP(=O)(O)O)[C@]2(COP(=O)(O)O)C[C@H]12` yielded an IC50 against P2Y purinoceptor 1 [1] of 157 nM. This molecule also registered an inhibition constant (Ki) at P2Y purinoceptor 1 [2] of 17.6 nM.

The molecule `CNc1nc(C)nc2c1ncn2[C@H]1C[C@H](OP(=O)(O)O)[C@]2(COP(=O)(O)O)C[C@H]12` came in with a half-maximal inhibitory concentration (IC50) against P2Y purinoceptor 1 [1] of 49 nM. In addition, the Ki at P2Y purinoceptor 1 [2] is 3.6 nM.

With `CNc1nc(SC)nc2c1ncn2[C@H]1C[C@H](OP(=O)(O)O)[C@]2(COP(=O)(O)O)C[C@H]12`, the half-maximal inhibitory concentration (IC50) at P2Y purinoceptor 1 [1] amounted to 221 nM. For the same molecule, affinity at P2Y purinoceptor 1 [2] was put at a Ki of 91 nM.

Turning to `CCCC/C=C\c1nc(NC)c2ncn([C@H]3C[C@H](OP(=O)(O)O)[C@]4(COP(=O)(O)O)C[C@H]34)c2n1`, at P2Y purinoceptor 1 [1], the IC50 came out at 2400 nM. In addition, the affinity at P2Y purinoceptor 1 [2], expressed as Ki, was 430 nM.

Take `CNc1nc([Se]C)nc2c1ncn2C1CC(OP(=O)(O)O)[C@]2(COP(=O)(O)O)C[C@H]12` (stereo partly specified): the IC50 on P2Y purinoceptor 1 [1] turned out to be 377 nM. The inhibition constant Ki at P2Y purinoceptor 1 [2] amounted to 35 nM.

Take `CSc1nc(N)c2ncn([C@H]3C[C@H](OP(=O)(O)O)[C@]4(COP(=O)(O)O)C[C@H]34)c2n1`: on P2Y purinoceptor 1 [1], the IC50 is 367 nM. This molecule also showed an inhibition constant (Ki) on P2Y purinoceptor 1 [2] of 863 nM.

The molecule `CNc1nc(Br)nc2c1ncn2C1CC(OP(=O)(O)O)[C@]2(COP(=O)(O)O)C[C@H]12` (stereo partly specified) yielded an IC50 at P2Y purinoceptor 1 [1] of 37 nM. Besides, at P2Y purinoceptor 1 [2], the affinity corresponds to a Ki of 5.1 nM.

With `CNc1nc(I)nc2c1ncn2[C@H]1C[C@H](OP(=O)(O)O)[C@]2(COP(=O)(O)O)C[C@H]12`, inhibition on P2Y purinoceptor 1 [1] was half-maximal at 8.4 nM (IC50). Also, the inhibitory constant (Ki) on P2Y purinoceptor 1 [2] was determined as 0.78 nM.

The molecule `Nc1nc(I)nc2c1ncn2C1CC(OP(=O)(O)O)[C@]2(COP(=O)(O)O)C[C@H]12` (stereo partly specified) showed a 50% inhibitory concentration (IC50) at P2Y purinoceptor 1 [1] of 87 nM. Also, the Ki at P2Y purinoceptor 1 [2] is 12.6 nM.

As to `CCCCCCc1nc(NC)c2ncn([C@H]3C[C@H](OP(=O)(O)O)[C@]4(COP(=O)(O)O)C[C@H]34)c2n1`, half-maximal inhibition against P2Y purinoceptor 1 [1] (IC50) required 452 nM. Besides, the affinity on P2Y purinoceptor 1 [2], expressed as Ki, was 80 nM.
